Columns and labels:
Canis familiaris [1] = assay: Myocardial contractility in an acutely instrumented anesthetized dog model at 0.03 mg/kg intravenous dose; type: functional, Canis lupus familiaris, Myocardium
Summary of the method: (§1)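 Adult mongrel dogs of either sex, anesthetized with pentobarbital 35 mg/kg IV and maintained by infusion at 5 mg/kg per h. Control data collected for 30 min. Drug given IV in saline (or dilute HCl/NaOH diluted with saline), 0.1 mL/kg over 1 min. Ascending doses, usually half-log apart, 10-30 min between doses, one compound per dog. Recorded LV dP/dtmax, heart rate and aortic pressure as % change from control.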

Canis familiaris [2] = assay: Mean arterial blood pressure (MABP) in an acutely instrumented anesthetized dog model at 0.01 mg/kg intravenous dose; type: functional, Canis lupus familiaris; summary of the method: as §1
Canis familiaris [3] = assay: Mean arterial blood pressure (MABP) in an acutely instrumented anesthetized dog model at 0.03 mg/kg intravenous dose; type: functional, Canis lupus familiaris; summary of the method: as §1
Canis familiaris [4] = assay: Mean arterial blood pressure (MABP) in an acutely instrumented anesthetized dog model at 0.1 mg/kg intravenous dose; type: functional, Canis lupus familiaris; summary of the method: as §1
Canis familiaris [5] = assay: Myocardial contractility in an acutely instrumented anesthetized dog model at 0.001 mg/kg intravenous dose; type: functional, Canis lupus familiaris, Myocardium; summary of the method: as §1
Canis familiaris [6] = assay: Myocardial contractility in an acutely instrumented anesthetized dog model at 0.01 mg/kg intravenous dose; type: functional, Canis lupus familiaris, Myocardium; details: dose 0.1 mg/kg, in the assay text read “0.1 mg/kg” for “0.01 mg/kg”; summary of the method: as §1
Canis familiaris [7] = assay: Myocardial contractility in an acutely instrumented anesthetized dog model at […] intravenous dose; type: functional, Canis lupus familiaris, Myocardium
Canis familiaris [8] = assay: Myocardial contractility in an acutely instrumented anesthetized dog model at 1 mg/kg intravenous dose; type: functional, Canis lupus familiaris, Myocardium; summary of the method: as §1
Canis familiaris [9] = assay: Heart rate (HR) in an acutely instrumented anesthetized dog model at 0.03 mg/kg intravenous dose; type: functional, Canis lupus familiaris; summary of the method: as §1
Canis familiaris [10] = assay: Heart rate (HR) in an acutely instrumented anesthetized dog model at 0.1 mg/kg intravenous dose; type: functional, Canis lupus familiaris; summary of the method: as §1
Canis familiaris [11] = assay: Heart rate (HR) in an acutely instrumented anesthetized dog model at […] intravenous dose; type: functional, Canis lupus familiaris
Canis familiaris [12] = assay: Heart rate (HR) in an acutely instrumented anesthetized dog model at 1 mg/kg intravenous dose; type: functional, Canis lupus familiaris; summary of the method: as §1
Canis familiaris [13] = assay: Mean arterial blood pressure (MABP) in an acutely instrumented anesthetized dog model at 1 mg/kg intravenous dose; type: functional, Canis lupus familiaris; summary of the method: as §1
Canis familiaris [14] = assay: Heart rate (HR) in an acutely instrumented anesthetized dog model at 0.01 mg/kg intravenous dose; type: functional, Canis lupus familiaris; summary of the method: as §1
Canis familiaris [15] = assay: Change from control in mean arterial blood pressure (MABP) in an acutely instrumented anesthetized dog model at […] intravenous dose
Canis familiaris [16] = assay: Mean arterial blood pressure (MABP) in an acutely instrumented anesthetized dog model at 0.001 mg/kg intravenous dose; type: functional, Canis lupus familiaris; summary of the method: as §1
Canis familiaris [17] = assay: Mean arterial blood pressure (MABP) in an acutely instrumented anesthetized dog model at 0.003 mg/kg intravenous dose; type: functional, Canis lupus familiaris; summary of the method: as §1
Canis familiaris [18] = assay: Heart rate (HR) in an acutely instrumented anesthetized dog model at 0.001 mg/kg intravenous dose; type: functional, Canis lupus familiaris; summary of the method: as §1
Canis familiaris [19] = assay: Heart rate (HR) in an acutely instrumented anesthetized dog model at 0.003 mg/kg intravenous dose; type: functional, Canis lupus familiaris; summary of the method: as §1
Canis familiaris [20] = assay: Myocardial contractility in conscious dog model after 34-40 minutes at 0.1 mg/kg oral administration, range 5-10; type: functional, Canis lupus familiaris, Myocardium
Summary of the method: (§2)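 Conscious, fasted adult mongrel dogs with surgically implanted devices for ECG, aortic pressure and flow, and LV pressure. Drug given by gavage as a solution or suspension, in single or multiple doses. Contractility recorded as % increase 34-40 min after dosing, with duration of response noted. Mean ± SEM; Student's t test, p < 0.05.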

Canis familiaris [21] = assay: Myocardial contractility in conscious dog model after 34-40 minutes at […] oral administration, activity >3 hr (p<0.05); type: functional, Canis lupus familiaris, Myocardium
Canis familiaris [22] = assay: Myocardial contractility in conscious dog model after 34-40 minutes at 1 mg/kg oral administration, activity >4 hr; type: functional, Canis lupus familiaris, Myocardium; summary of the method: as §2
Canis familiaris [23] = assay: Myocardial contractility in conscious dog model after 34-40 minutes at 1 mg/kg oral administration, activity 3-4 hr (p<0.05); type: functional, Canis lupus familiaris, Myocardium; summary of the method: as §2
[24] = dose 0.01 mg/kg, in the assay text read “0.01 mg/kg” for “0.001 mg/kg”

Structure (SMILES)	Change from Control (LV dp/dt) (Canis familiaris [1]) [%]	MABP change from control (Canis familiaris [2]) [%]	MABP % change from control (Canis familiaris [3])	MABP change from control (Canis familiaris [4]) [%]	Change from Control (LV dp/dt) (Canis familiaris [5]; [24]) [%]	Change from Control (LV dp/dt) (Canis familiaris [6]) [%]	Change from Control (LV dp/dt) (Canis familiaris [7]) [%]	Change from Control (LV dp/dt) (Canis familiaris [8]) [%]	HR change from control (Canis familiaris [9]) [%]	HR change from control (Canis familiaris [10]) [%]	HR change from control (Canis familiaris [11]) [%]	HR change from control (Canis familiaris [12]) [%]	MABP change from control (Canis familiaris [13]) [%]	HR change from control (Canis familiaris [14]) [%]	MABP change from control (Canis familiaris [15]) [%]	also measured
Cc1nc(O)c(C#N)c(C)c1-c1ccc(-n2ccnc2)cc1	86	0	-6	-17.5	21	137	160	135	2	15	16	26	-49	1	-35	
Cc1c(-c2ccc(-n3ccnc3)cc2)cnc(O)c1C#N	12	1.5	4.7	5.5	2.5	21	54	125.5	2	4.5	7.5	19.5	-2.5	-0.5	9.7	
Cc1nc(O)ccc1-c1ccc(-n2ccnc2)cc1	85	-2.5	-2	-9.5	36	109	121	122	9	17	26	29	-19.5	3	-20	
Cc1nc(O)c(C#N)cc1-c1ccc(-n2ccnc2)cc1	122.7	0.75	-2.2	-9.7	50.3	154			14	34.7				4.5		MABP (Canis familiaris [16]): -1; MABP change from control (Canis familiaris [17]): 1.7%; Change from Control (LV dp/dt) (Canis familiaris [5]): 4.5%; HR change from control (Canis familiaris [18]): 1%; HR change from control (Canis familiaris [19]): 3%; Increase contractility (Canis familiaris [20]): 10%; Increase contractility (Canis familiaris [21]): 35%; Increase contractility (Canis familiaris [22]): 75%
Cc1nc(O)c(N)cc1-c1ccc(-n2ccnc2)cc1	80.5	0.5	1	-5	24.5	134.5	125.5	105.5	12	18	21.5	22	-27.5	-1.5	-17.5	
Cc1c(-c2ccc(-n3ccnc3)cc2)cc(C#N)c(=O)n1C	10	2	1	2	8	16	18	39	0	3	2	3	0.5	1	1.5	
Cc1[nH]c(=O)c(C#N)cc1-c1ccncc1 [MILRINONE]	77.5	-2	-8	-13	30.5	113	142.5	148.5	13.5	27	39.2	48.5	-36.9	3	-19.9	Increase contractility (Canis familiaris [23]): 45%
